Reference: ChEMBL document CHEMBL1155099, “Natural products in parallel synthesis: triazole libraries of nonactic acid” (2008)
Active and inactive are the calls of the source.

What was measured:
Format in all cases: functional, organism-based
Pseudomonas aeruginosa = experiment: Antibacterial activity against Pseudomonas aeruginosa at 1 mM by almar blue dye reduction assay
How it was run: (§1)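 Single-point primary screen at 1 mM using Alamar Blue dye reduction as the growth read-out.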

Bacillus subtilis = experiment: Antibacterial activity against Bacillus subtilis at 1 mM by almar blue dye reduction assay; how it was run: as §1
Cryptococcus neoformans = experiment: Antifungal activity against Cryptococcus neoformans at 1 mM by almar blue dye reduction assay; how it was run: as §1
Saccharomyces cerevisiae = experiment: Antifungal activity against Saccharomyces cerevisiae at 1 mM by almar blue dye reduction assay; how it was run: as §1
Escherichia coli = experiment: Antibacterial activity against Escherichia coli at 1 mM by almar blue dye reduction assay; how it was run: as §1
Bacillus anthracis = experiment: Antibacterial activity against Bacillus anthracis at 1mM by almar blue dye reduction assay
Staphylococcus aureus = experiment: Antibacterial activity against Staphylococcus aureus at 1 mM by almar blue dye reduction assay; how it was run: as §1
Bacillus cereus = experiment: Antibacterial activity against Bacillus cereus at 1 mM by almar blue dye reduction assay; how it was run: as §1
Candida albicans = experiment: Antifungal activity against Candida albicans at 1 mM by almar blue dye reduction assay; how it was run: as §1

Measured: Activity

CC(C)NC(=O)[C@H](C)[C@H]1CC[C@@H](C[C@@H](C)n2cc(C#CCN(C)CCc3ccccc3)nn2)O1
inactive: all assays above

C[C@H](C[C@@H]1CC[C@H]([C@@H](C)C(=O)N2CCCC2)O1)n1cc(C#Cc2ccc(C(F)(F)F)cc2)nn1
inactive: all assays above

C[C@H](C[C@@H]1CC[C@H]([C@@H](C)C(=O)N2CCCC2)O1)n1cc(C#CCc2ccccc2)nn1
inactive: all assays above

C[C@H](CC1CCC([C@@H](C)C(=O)N2CCN(CC3CCCO3)CC2)O1)n1cc(C#CCOC(=O)OCc2ccccc2)nn1 (single isomer, unassigned)
inactive: all assays above

COc1ccc(C#Cc2cn([C@H](C)C[C@@H]3CC[C@H]([C@@H](C)C(=O)NC(C)C)O3)nn2)cc1
inactive: all assays above

CCC(=O)OCC#Cc1cn([C@H](C)CC2CCC([C@@H](C)C(=O)N3CCN(CC4CCCO4)CC3)O2)nn1 (single isomer, unassigned)
inactive: all assays above

CCN(CC)C(=O)[C@H](C)[C@H]1CC[C@@H](C[C@@H](C)n2cc(C#Cc3ccc(-c4ccccc4)cc3)nn2)O1
inactive: all assays above

C[C@H](C[C@@H]1CC[C@H]([C@@H](C)C(=O)N2CCCC2)O1)n1cc(C#CCN(C)CCc2ccccc2)nn1
inactive: all assays above

C[C@H](C[C@@H]1CC[C@H]([C@@H](C)C(=O)N(C)Cc2ccccc2)O1)n1cc(C#CCN2CCC(c3ccccc3)CC2)nn1
inactive: all assays above

C[C@H](C[C@@H]1CC[C@H]([C@@H](C)C(=O)N2CCCC2)O1)n1cc(C#CC2=CCCCC2)nn1
inactive: all assays above

COc1ccc(OCC#Cc2cn([C@H](C)C[C@@H]3CC[C@H]([C@@H](C)C(=O)N(C)Cc4ccccc4)O3)nn2)cc1
inactive: all assays above

COc1cccc(OCC#Cc2cn([C@H](C)C[C@@H]3CC[C@H]([C@@H](C)C(=O)N4CCCC4)O3)nn2)c1OC
inactive: all assays above

C[C@H](C[C@@H]1CC[C@H]([C@@H](C)C(=O)N(C)Cc2ccccc2)O1)n1cc(C#Cc2ccc(C(F)(F)F)cc2)nn1
inactive: all assays above

CC(C)NC(=O)[C@H](C)[C@H]1CC[C@@H](C[C@@H](C)n2cc(C#CCOc3ccccc3)nn2)O1
inactive: all assays above

CCN(CC)C(=O)[C@H](C)C1CCC(C[C@@H](C)n2cc(C#CCNC(=O)OCc3ccccc3)nn2)O1 (single isomer, unassigned)
inactive: all assays above

CC(C)NC(=O)[C@H](C)[C@H]1CC[C@@H](C[C@@H](C)n2cc(C#CCN3CCN(c4ccccc4)CC3)nn2)O1
inactive: all assays above

C[C@H](C[C@@H]1CC[C@H]([C@@H](C)C(=O)N(C)Cc2ccccc2)O1)n1cc(C#CCOc2cccc(-c3ccccc3)c2)nn1
inactive: all assays above

CCN(CC)C(=O)[C@H](C)C1CCC(C[C@@H](C)n2cc(C#CCOC(=O)OCc3ccccc3)nn2)O1 (single isomer, unassigned)
inactive: all assays above

C[C@H](C[C@@H]1CC[C@H]([C@@H](C)C(=O)N(C)Cc2ccccc2)O1)n1cc(C#CCc2ccccc2)nn1
inactive: all assays above

CCCCCC#Cc1cn([C@H](C)C[C@@H]2CC[C@H]([C@@H](C)C(=O)N(CC)CC)O2)nn1
inactive: all assays above

COCC#Cc1cn([C@H](C)C[C@@H]2CC[C@H]([C@@H](C)C(=O)N(C)Cc3ccccc3)O2)nn1
inactive: all assays above

CCCCN(CC#Cc1cn([C@H](C)C[C@@H]2CC[C@H]([C@@H](C)C(=O)N3CCCC3)O2)nn1)CCCC
inactive: all assays above

CCN(CC)C(=O)[C@H](C)[C@H]1CC[C@@H](C[C@@H](C)n2cc(C#CCOc3ccc(C(F)(F)F)cc3)nn2)O1
inactive: all assays above
